# Measurements as given in ChEMBL document CHEMBL1121525, “Folate analogues altered in the C9--N10 bridge region. 14. 11-Oxahomofolic acid, a potential antitumor agent” (J Med Chem, 1980).
# What was measured:
# Type in all cases: functional, organism-based
# Enterococcus faecium [1] = test: Compound was measured for the 50% growth inhibition of Streptococcus faecium ATCC 8043 microorganism.; details: for IC50: Enterococcus faecium, ATCC 8043, read-out: I50
# Procedure, shortened: (§1)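 Growth-inhibition test. The reduced test forms were quantified by UV absorbance at pH 7.4 using a molar absorptivity at 270 or 301 nm. Other forms were quantified by weight. The 7,8-dihydro form was made by excess sodium dithionite reduction of the aqueous potassium salt at room temperature.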
# Enterococcus faecium [2] = test: Compound was measured for the 50% growth inhibition of Streptococcus faecium MTX resistant microorganism.; details: for IC50: Enterococcus faecium, read-out: I50; procedure, shortened: as §1
# Lacticaseibacillus casei [3] = test: Compound was measured for the 50% growth inhibition of Lactobacillus casei ATCC 7469 microorganism.; details: for IC50: Lacticaseibacillus casei, ATCC 7469, read-out: I50
# Procedure, shortened: (§2)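 Drug solution concentrations were set either by weight or by UV absorbance at pH 7.4, using extinction coefficients of 9600 at 270 nm or 10 250 at 301 nm. The 7,8-dihydro form was made by treating the potassium salt with excess sodium dithionite at room temperature. The tetrahydro forms came from catalytic or enzymatic reduction.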
# Lacticaseibacillus casei [4] = test: Compound was measured for the 50% growth inhibition of Lactobacillus casei MTX resistant microorganism.; details: for IC50: Lacticaseibacillus casei, read-out: I50; procedure, shortened: as §2
SMILES,IC50 (Enterococcus faecium [1]),IC50 (Enterococcus faecium [2]),IC50 (Lacticaseibacillus casei [3]),IC50 (Lacticaseibacillus casei [4]),I50 (Enterococcus faecium [1]),I50 (Enterococcus faecium [2]),I50 (Lacticaseibacillus casei [3]),I50 (Lacticaseibacillus casei [4])
Nc1nc(O)c2nc(CCOc3ccc(C(=O)NC(CCC(=O)O)C(=O)O)cc3)cnc2n1 (stereo not drawn),14 ng/mL,260 ng/mL,320 ng/mL,1000 ng/mL,–,–,–,–
Nc1nc(O)c2c(n1)NCC(CCOc1ccc(C(=O)NC(CCC(=O)O)C(=O)O)cc1)=N2 (stereo not drawn),–,–,240 ng/mL,700 ng/mL,–,–,–,–
Nc1nc(O)c2c(n1)NCC(CCOc1ccc(C(=O)NC(CCC(=O)O)C(=O)O)cc1)N2 (racemic),–,–,–,–,0.7 ng/mL,50 ng/mL,10 ng/mL,19 ng/mL
Nc1nc(O)c2c(n1)NCC(CCOc1ccc(C(=O)NC(CCC(=O)O)C(=O)O)cc1)N2 (stereo in doubt),–,–,–,–,9 ng/mL,> 200 ng/mL,56 ng/mL,64 ng/mL
CN(Cc1cnc2nc(N)nc(N)c2n1)c1ccc(C(=O)N[C@@H](CCC(=O)O)C(=O)O)cc1 [METHOTREXATE],0.05 ng/mL,3500 ng/mL,0.07 ng/mL,–,–,–,–,> 500000 ng/mL
